Assay results reported in PMC5363680 (Molecular Therapy. Nucleic Acids, 2017).

How the values were obtained:
U87 cells [1] = test: Neutral red lyso-toxicity assay, serum-free conditions; assay type: cell-based, human; conditions: reduced serum media, 6 hr, CPP and CPP/siRNA complexes at higher concentrations
Outline: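 U87 cells grown 24 hr in serum-containing medium, then medium replaced by complexes or peptide diluted 1:10 in reduced-serum medium. Controls were untreated cells, 10 μM chloroquine and cell-free wells. Neutral red dye added and incubated 6 hr at 37°C, 5% CO2. Cells then washed with PBS, detection solution added for 10 min, absorbance read at 540 nm and normalized to controls.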

Proteinase K = Proteinase K (Parengyodontium album, UniProt P06873); test: Proteinase K degradation of CPP/siRNA complexes, PicoGreen read-out; assay type: in vitro ADME; conditions: PF6 at MR10, same charge ratio as other CPPs
proteinase = proteinase (Parengyodontium album, UniProt P06873); test: Coincubation of CPP with proteinase, peptide fragments by UPLC; assay type: in vitro ADME; conditions: coincubation of CPP with the enzyme, 2 hr at 37°C, data not shown
U87 cells [2] = test: LDH leakage; assay type: cell-based, human; conditions: reduced serum media, 6 hr, complexes and free peptide at a higher concentration
Outline: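 U87 cells grown 24 hr in serum-containing medium, then switched to serum-free conditions: medium removed and complexes or free peptide added, diluted 1:10 in medium. Controls were untreated cells, 0.1% Triton X-100 and cell-free wells. After 6 hr at 37°C, 5% CO2, LDH activity (CytoTox-ONE) was measured per kit protocol and normalized to controls.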

[3] = tested on: luc2 gene in U87 MG-luc2 cells; test: luc2 gene downregulation after CPP-mediated siRNA delivery; assay type: cell-based, human; conditions: MR30, 25 nM siRNA, 10% FBS media, 24 hr post treatment

Proteinase K, sequence (P06873 106-384): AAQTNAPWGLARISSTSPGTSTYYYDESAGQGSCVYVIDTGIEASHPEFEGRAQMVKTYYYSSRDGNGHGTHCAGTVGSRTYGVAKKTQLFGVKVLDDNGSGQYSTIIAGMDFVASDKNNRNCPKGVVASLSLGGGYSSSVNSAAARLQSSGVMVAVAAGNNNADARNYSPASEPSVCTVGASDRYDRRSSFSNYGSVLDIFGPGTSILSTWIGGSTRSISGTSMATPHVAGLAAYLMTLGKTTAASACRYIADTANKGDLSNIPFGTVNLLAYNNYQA
proteinase, sequence (P06873 106-384): as above

Substance: Stearyl-AGYLLGKINLKALAALAKKIL-NH2 [PF6]
- Neutral red assay (lyso-toxicity) (U87 cells [1]): showed toxic and/or buffering effects
- stability to proteinase, times higher than with other tested CPPs (Proteinase K): 10–20 times
- degradation of CPP by the proteinase (proteinase): lack of a considerable increase of detectable peptide fragments
- LDH leakage (U87 cells [2]): led to LDH leakage
- downregulation of luc2 gene at MR30 [3]: 80%
